Measurements: ChEMBL document CHEMBL4715736, “Identification of anticancer agents based on the thieno[2,3-b]pyridine and 1H-pyrazole molecular scaffolds” (2016)

Tests used:
Assay type in all cases: functional
SK-OV-3 [1] = experiment: Growth inhibition of human SK-OV-3 cells assessed as cell growth at 0.1 uM incubated for 48 hrs by sulforhodamine B assay relative to control; settings: read-out: Activity
SK-MEL-2 [2] = experiment: Growth inhibition of human SK-MEL-2 cells assessed as cell growth at 0.1 uM incubated for 48 hrs by sulforhodamine B assay relative to control; settings: read-out: Activity
SF-295 = experiment: Growth inhibition of human SF-295 cells assessed as cell growth at 1 uM incubated for 48 hrs by sulforhodamine B assay relative to control; settings: read-out: Activity
NCI/ADR-RES = experiment: Growth inhibition of human NCI/ADR-RES cells assessed as cell growth at 0.1 uM incubated for 48 hrs by sulforhodamine B assay relative to control; settings: read-out: Activity
K562 = experiment: Growth inhibition of human K562 cells assessed as cell growth at 0.1 uM incubated for 48 hrs by sulforhodamine B assay relative to control; settings: read-out: Activity
SW-620 = experiment: Growth inhibition of human SW-620 cells incubated for 48 hrs by sulforhodamine B assay
Method in brief: (§1)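 NCI DTP 60-line human tumour panel. Dose-response curves were run only for ligands active in the initial 10 µM screen. GI50 (concentration giving 50% of maximal inhibition of proliferation) and TGI (concentration giving total growth inhibition) were derived from these curves.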

HT-29 = experiment: Growth inhibition of human HT-29 cells assessed as cell growth at 100 uM incubated for 48 hrs by sulforhodamine B assay relative to control; settings: read-out: Activity
T47D = experiment: Growth inhibition of human T47D cells assessed as cell growth at 0.01 uM incubated for 48 hrs by sulforhodamine B assay relative to control; settings: read-out: Activity
CCRF-CEM = experiment: Growth inhibition of human CCRF-CEM cells assessed as cell growth at 0.1 uM incubated for 48 hrs by sulforhodamine B assay relative to control; settings: read-out: Activity
Method in brief: (§2)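 NCI Developmental Therapeutics Program NCI60 panel. Compounds that were active in the 10 µM one-dose screen went on to dose–response testing. Growth at each concentration is expressed relative to untreated control (100%). GI50 (concentration giving 50% of maximal inhibition of proliferation) and TGI (concentration giving total growth inhibition) were derived from the curves.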

A498 = experiment: Growth inhibition of human A498 cells assessed as cell growth at 1 uM incubated for 48 hrs by sulforhodamine B assay relative to control; settings: read-out: Activity; method in brief: as §2
MDA-MB-231 = experiment: Growth inhibition of human MDA-MB-231 cells assessed as cell growth at 100 uM incubated for 48 hrs by sulforhodamine B assay relative to control; settings: read-out: Activity
SK-MEL-2 [3] = experiment: Growth inhibition of human SK-MEL-2 cells incubated for 48 hrs by sulforhodamine B assay; method in brief: as §1
SK-OV-3 [4] = experiment: Growth inhibition of human SK-OV-3 cells incubated for 48 hrs by sulforhodamine B assay; method in brief: as §1
SNB-19 = experiment: Growth inhibition of human SNB-19 cells assessed as cell growth at 0.1 uM incubated for 48 hrs by sulforhodamine B assay relative to control; settings: read-out: Activity
M14 = experiment: Growth inhibition of human M14 cells assessed as cell growth at 1 uM incubated for 48 hrs by sulforhodamine B assay relative to control; settings: read-out: Activity
SN12C = experiment: Growth inhibition of human SN12C cells assessed as cell growth at 0.01 uM incubated for 48 hrs by sulforhodamine B assay relative to control; settings: read-out: Activity
RPMI-8226 = experiment: Growth inhibition of human RPMI-8226 cells assessed as cell growth at 100 uM incubated for 48 hrs by sulforhodamine B assay relative to control; settings: read-out: Activity
OVCAR-5 [5] = experiment: Growth inhibition of human OVCAR-5 cells assessed as cell growth at 0.01 uM incubated for 48 hrs by sulforhodamine B assay relative to control; settings: read-out: Activity
RXF 393 = experiment: Growth inhibition of human RXF 393 cells assessed as cell growth at 1 uM incubated for 48 hrs by sulforhodamine B assay relative to control; settings: read-out: Activity
ACHN [6] = experiment: Growth inhibition of human ACHN cells assessed as cell growth at 100 uM incubated for 48 hrs by sulforhodamine B assay relative to control; settings: read-out: Activity
SK-MEL-2 [7] = experiment: Growth inhibition of human SK-MEL-2 cells assessed as cell growth at 0.01 uM incubated for 48 hrs by sulforhodamine B assay relative to control; settings: read-out: Activity
MDA-MB-435 = experiment: Growth inhibition of human MDA-MB-435 cells incubated for 48 hrs by sulforhodamine B assay
Method in brief: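 NCI60 panel at the NCI Developmental Therapeutics Program. Only compounds active in the 10 µM screen went to dose-response testing. GI50, the concentration giving 50% of maximal inhibition of proliferation, and TGI, the concentration giving total growth inhibition, were derived from the dose-response curves.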

HOP-62 = experiment: Growth inhibition of human HOP-62 cells assessed as cell growth at 0.1 uM incubated for 48 hrs by sulforhodamine B assay relative to control; settings: read-out: Activity
LOX IMVI = experiment: Growth inhibition of human LOX IMVI cells assessed as cell growth at 100 uM incubated for 48 hrs by sulforhodamine B assay relative to control; settings: read-out: Activity
ACHN [8] = experiment: Growth inhibition of human ACHN cells assessed as cell growth at 0.1 uM incubated for 48 hrs by sulforhodamine B assay relative to control; settings: read-out: Activity
OVCAR-4 = experiment: Growth inhibition of human OVCAR-4 cells incubated for 48 hrs by sulforhodamine B assay; method in brief: as §1
OVCAR-8 = experiment: Growth inhibition of human OVCAR-8 cells assessed as cell growth at 0.1 uM incubated for 48 hrs by sulforhodamine B assay relative to control; settings: read-out: Activity
DU-145 = experiment: Growth inhibition of human DU-145 cells assessed as cell growth at 1 uM incubated for 48 hrs by sulforhodamine B assay relative to control; settings: read-out: Activity; method in brief: as §2
OVCAR-5 [9] = experiment: Growth inhibition of human OVCAR-5 cells assessed as cell growth at 0.1 uM incubated for 48 hrs by sulforhodamine B assay relative to control; settings: read-out: Activity
A549 = experiment: Growth inhibition of human A549/ATCC cells assessed as cell growth at 0.1 uM incubated for 48 hrs by sulforhodamine B assay relative to control; settings: read-out: Activity; method in brief: as §2
HOP-92 = experiment: Growth inhibition of human HOP-92 cells assessed as cell growth at 100 uM incubated for 48 hrs by sulforhodamine B assay relative to control; settings: read-out: Activity
CAKI-1 = experiment: Growth inhibition of human CAKI-1 cells assessed as cell growth at 1 uM incubated for 48 hrs by sulforhodamine B assay relative to control; settings: read-out: Activity; method in brief: as §2
ACHN [10] = experiment: Growth inhibition of human ACHN cells assessed as cell growth at 0.01 uM incubated for 48 hrs by sulforhodamine B assay relative to control; settings: read-out: Activity
SF-268 = experiment: Growth inhibition of human SF-268 cells assessed as cell growth at 1 uM incubated for 48 hrs by sulforhodamine B assay relative to control; settings: read-out: Activity
[11] = read-out: LC50 (the source's name)

`CCc1ccccc1NC(=O)c1sc2nc3c(cc2c1N)C(=O)CCC3` showed a growth at 0.1 µM (SK-OV-3 [1]) of 103%, a growth at 0.1 µM (SK-MEL-2 [2]) of 104% and a growth at 1 µM (SF-295) of 13%. For the same compound, the growth at 0.1 µM (NCI/ADR-RES) was 88%, the growth at 0.1 µM (K562) was 63% and the GI50 (SW-620) was 0.322 µM. For the same compound, the LC50 (concentration killing 50% of cells) (SW-620) was > 100 µM, the TGI (SW-620) was > 100 µM and the growth at 100 µM (HT-29) was -7%. It also gave a growth at 0.01 µM (T47D) of 99%, a growth at 0.1 µM (CCRF-CEM) of 89% and a growth at 1 µM (A498) of -14%. The growth at 100 µM (MDA-MB-231) was 4%, the LC50 (SK-MEL-2 [3]) was > 100 µM and the TGI (SK-MEL-2 [3]) was > 100 µM. For the same compound, the GI50 (SK-OV-3 [4]) was 0.537 µM, the TGI (SK-OV-3 [4]) was 75.7 µM and the CC50 (SK-OV-3 [4]; [11]) was > 100 µM. The growth at 0.1 µM (SNB-19) was 88%, the growth at 1 µM (M14) was 17% and the growth at 0.01 µM (SN12C) was 94%. It also gave a growth at 100 µM (RPMI-8226) of -5%, a growth at 0.01 µM (OVCAR-5 [5]) of 84% and a growth at 1 µM (RXF 393) of -8%. It also gave a growth at 100 µM (ACHN [6]) of 10%, a growth at 0.01 µM (SK-MEL-2 [7]) of 108% and a GI50 (MDA-MB-435) of 0.0464 µM. For the same compound, the TGI (MDA-MB-435) was 0.225 µM, the CC50 (MDA-MB-435; [11]) was > 100 µM and the growth at 0.1 µM (HOP-62) was 82%. It also gave a growth at 100 µM (LOX IMVI) of 24%, a growth at 0.1 µM (ACHN [8]) of 92% and a GI50 (OVCAR-4) of 0.0315 µM. For the same compound, the TGI (OVCAR-4) was > 100 µM, the CC50 (OVCAR-4; [11]) was > 100 µM and the growth at 0.1 µM (OVCAR-8) was 97%. For the same compound, the growth at 1 µM (DU-145) was 27%, the growth at 0.1 µM (OVCAR-5 [9]) was 83% and the growth at 0.1 µM (A549) was 88%. It also gave a growth at 100 µM (HOP-92) of -6%, a growth at 1 µM (CAKI-1) of 33% and a growth at 0.01 µM (ACHN [10]) of 93%. The growth at 1 µM (SF-268) was 53%.
